Measured values: ChEMBL document CHEMBL2203081 (Bioorg Med Chem Lett, 2012)

Experiments:
[1] = biological target: Mitogen-activated protein kinase 10 (Homo sapiens) (UniProt P53779); assay: Inhibition of JNK3 assessed as residual activity at 10 uM relative to control
[2] = test system: Epidermal growth factor receptor (Homo sapiens), P00533 [L858R,T790M]; assay: Inhibition of EGFR L858R,T790M mutant assessed as residual activity at 10 uM relative to control; type: protein assay
Procedure, shortened: (§1)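 Competition kinase-binding assay (KINOMEscan) across a non-redundant panel of 329 kinases beyond the radiometric panel; residual binding expressed relative to control.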

[3] = biological target: Cyclin-dependent kinase 5 (Homo sapiens) (UniProt Q00535); assay: Inhibition of CDK5 assessed as residual activity at 10 uM relative to control
Cyclin-dependent kinase 5 (Homo sapiens), sequence (Q00535 whole entry, looked up): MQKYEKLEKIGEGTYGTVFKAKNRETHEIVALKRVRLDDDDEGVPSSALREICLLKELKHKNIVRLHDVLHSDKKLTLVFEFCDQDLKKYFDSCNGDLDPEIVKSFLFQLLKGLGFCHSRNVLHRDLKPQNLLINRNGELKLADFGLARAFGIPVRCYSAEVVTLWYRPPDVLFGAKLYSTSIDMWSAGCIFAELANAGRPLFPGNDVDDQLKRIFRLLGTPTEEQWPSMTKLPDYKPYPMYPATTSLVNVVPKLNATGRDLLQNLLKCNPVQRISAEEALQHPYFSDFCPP

[4] = biological target: Myotonin-protein kinase (Homo sapiens) (UniProt Q09013); assay: Inhibition of DMPK assessed as residual activity at 10 uM relative to control; procedure, shortened: as §1
Myotonin-protein kinase (Homo sapiens), sequence (Q09013 whole entry): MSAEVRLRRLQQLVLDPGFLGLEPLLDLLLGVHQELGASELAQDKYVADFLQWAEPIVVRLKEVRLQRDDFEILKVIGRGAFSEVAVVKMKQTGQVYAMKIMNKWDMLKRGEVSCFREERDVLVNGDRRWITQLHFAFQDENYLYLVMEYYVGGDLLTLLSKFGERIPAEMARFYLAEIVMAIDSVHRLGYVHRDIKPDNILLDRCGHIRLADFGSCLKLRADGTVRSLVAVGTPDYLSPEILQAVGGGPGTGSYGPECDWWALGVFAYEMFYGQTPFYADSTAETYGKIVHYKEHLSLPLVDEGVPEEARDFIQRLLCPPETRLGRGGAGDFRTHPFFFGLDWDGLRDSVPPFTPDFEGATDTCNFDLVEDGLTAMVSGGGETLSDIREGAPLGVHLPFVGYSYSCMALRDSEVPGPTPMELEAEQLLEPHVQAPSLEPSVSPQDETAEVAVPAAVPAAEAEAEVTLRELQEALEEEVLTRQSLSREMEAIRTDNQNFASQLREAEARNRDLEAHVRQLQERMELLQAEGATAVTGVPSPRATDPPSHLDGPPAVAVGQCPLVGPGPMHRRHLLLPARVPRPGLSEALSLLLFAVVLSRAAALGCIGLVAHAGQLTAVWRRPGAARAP

[5] = biological target: Serine/threonine-protein kinase 35 (Homo sapiens) (UniProt Q8TDR2); assay: Inhibition of STK35 assessed as residual activity at 10 uM relative to control
Serine/threonine-protein kinase 35 (Homo sapiens), sequence (Q8TDR2 whole entry): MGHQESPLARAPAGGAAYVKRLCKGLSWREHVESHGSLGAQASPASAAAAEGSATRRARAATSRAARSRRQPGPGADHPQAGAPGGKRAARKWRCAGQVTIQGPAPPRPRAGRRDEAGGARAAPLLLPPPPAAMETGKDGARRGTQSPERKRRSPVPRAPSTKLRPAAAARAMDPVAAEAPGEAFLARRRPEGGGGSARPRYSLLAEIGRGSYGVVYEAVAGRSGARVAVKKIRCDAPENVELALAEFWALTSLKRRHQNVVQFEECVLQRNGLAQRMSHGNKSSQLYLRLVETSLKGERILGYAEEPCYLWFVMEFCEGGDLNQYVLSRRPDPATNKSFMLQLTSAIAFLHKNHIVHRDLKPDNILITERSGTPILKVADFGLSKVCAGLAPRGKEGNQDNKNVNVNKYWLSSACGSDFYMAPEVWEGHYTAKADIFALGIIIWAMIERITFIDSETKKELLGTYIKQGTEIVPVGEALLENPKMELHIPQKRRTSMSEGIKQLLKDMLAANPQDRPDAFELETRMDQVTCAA

[6] = biological target: Mitogen-activated protein kinase 4 (Homo sapiens) (UniProt P31152); assay: Inhibition of ERK4 assessed as residual activity at 10 uM relative to control
Mitogen-activated protein kinase 4 (Homo sapiens), sequence (P31152 whole entry): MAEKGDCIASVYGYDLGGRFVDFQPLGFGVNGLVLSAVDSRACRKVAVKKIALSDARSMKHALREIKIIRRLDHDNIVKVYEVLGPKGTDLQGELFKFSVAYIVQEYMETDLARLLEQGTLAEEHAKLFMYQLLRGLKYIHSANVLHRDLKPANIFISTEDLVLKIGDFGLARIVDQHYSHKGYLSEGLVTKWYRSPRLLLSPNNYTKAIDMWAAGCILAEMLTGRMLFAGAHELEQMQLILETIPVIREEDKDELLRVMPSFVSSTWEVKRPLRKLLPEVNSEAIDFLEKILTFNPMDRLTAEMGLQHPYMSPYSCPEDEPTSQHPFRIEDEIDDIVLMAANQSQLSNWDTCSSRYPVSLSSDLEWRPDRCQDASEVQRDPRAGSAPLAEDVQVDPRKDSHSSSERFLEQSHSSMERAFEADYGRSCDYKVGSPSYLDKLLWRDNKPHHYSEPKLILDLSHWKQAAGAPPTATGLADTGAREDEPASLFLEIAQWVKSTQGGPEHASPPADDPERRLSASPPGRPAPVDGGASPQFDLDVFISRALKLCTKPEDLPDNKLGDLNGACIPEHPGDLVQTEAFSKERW

[7] = biological target: Proto-oncogene tyrosine-protein kinase ROS (Homo sapiens) (UniProt P08922); assay: Inhibition of ROS1 assessed as residual activity at 10 uM relative to control
[8] = biological target: Citron Rho-interacting kinase (Homo sapiens) (UniProt O14578); assay: Inhibition of CIT assessed as residual activity at 10 uM relative to control
Citron Rho-interacting kinase (Homo sapiens), sequence (O14578 whole entry): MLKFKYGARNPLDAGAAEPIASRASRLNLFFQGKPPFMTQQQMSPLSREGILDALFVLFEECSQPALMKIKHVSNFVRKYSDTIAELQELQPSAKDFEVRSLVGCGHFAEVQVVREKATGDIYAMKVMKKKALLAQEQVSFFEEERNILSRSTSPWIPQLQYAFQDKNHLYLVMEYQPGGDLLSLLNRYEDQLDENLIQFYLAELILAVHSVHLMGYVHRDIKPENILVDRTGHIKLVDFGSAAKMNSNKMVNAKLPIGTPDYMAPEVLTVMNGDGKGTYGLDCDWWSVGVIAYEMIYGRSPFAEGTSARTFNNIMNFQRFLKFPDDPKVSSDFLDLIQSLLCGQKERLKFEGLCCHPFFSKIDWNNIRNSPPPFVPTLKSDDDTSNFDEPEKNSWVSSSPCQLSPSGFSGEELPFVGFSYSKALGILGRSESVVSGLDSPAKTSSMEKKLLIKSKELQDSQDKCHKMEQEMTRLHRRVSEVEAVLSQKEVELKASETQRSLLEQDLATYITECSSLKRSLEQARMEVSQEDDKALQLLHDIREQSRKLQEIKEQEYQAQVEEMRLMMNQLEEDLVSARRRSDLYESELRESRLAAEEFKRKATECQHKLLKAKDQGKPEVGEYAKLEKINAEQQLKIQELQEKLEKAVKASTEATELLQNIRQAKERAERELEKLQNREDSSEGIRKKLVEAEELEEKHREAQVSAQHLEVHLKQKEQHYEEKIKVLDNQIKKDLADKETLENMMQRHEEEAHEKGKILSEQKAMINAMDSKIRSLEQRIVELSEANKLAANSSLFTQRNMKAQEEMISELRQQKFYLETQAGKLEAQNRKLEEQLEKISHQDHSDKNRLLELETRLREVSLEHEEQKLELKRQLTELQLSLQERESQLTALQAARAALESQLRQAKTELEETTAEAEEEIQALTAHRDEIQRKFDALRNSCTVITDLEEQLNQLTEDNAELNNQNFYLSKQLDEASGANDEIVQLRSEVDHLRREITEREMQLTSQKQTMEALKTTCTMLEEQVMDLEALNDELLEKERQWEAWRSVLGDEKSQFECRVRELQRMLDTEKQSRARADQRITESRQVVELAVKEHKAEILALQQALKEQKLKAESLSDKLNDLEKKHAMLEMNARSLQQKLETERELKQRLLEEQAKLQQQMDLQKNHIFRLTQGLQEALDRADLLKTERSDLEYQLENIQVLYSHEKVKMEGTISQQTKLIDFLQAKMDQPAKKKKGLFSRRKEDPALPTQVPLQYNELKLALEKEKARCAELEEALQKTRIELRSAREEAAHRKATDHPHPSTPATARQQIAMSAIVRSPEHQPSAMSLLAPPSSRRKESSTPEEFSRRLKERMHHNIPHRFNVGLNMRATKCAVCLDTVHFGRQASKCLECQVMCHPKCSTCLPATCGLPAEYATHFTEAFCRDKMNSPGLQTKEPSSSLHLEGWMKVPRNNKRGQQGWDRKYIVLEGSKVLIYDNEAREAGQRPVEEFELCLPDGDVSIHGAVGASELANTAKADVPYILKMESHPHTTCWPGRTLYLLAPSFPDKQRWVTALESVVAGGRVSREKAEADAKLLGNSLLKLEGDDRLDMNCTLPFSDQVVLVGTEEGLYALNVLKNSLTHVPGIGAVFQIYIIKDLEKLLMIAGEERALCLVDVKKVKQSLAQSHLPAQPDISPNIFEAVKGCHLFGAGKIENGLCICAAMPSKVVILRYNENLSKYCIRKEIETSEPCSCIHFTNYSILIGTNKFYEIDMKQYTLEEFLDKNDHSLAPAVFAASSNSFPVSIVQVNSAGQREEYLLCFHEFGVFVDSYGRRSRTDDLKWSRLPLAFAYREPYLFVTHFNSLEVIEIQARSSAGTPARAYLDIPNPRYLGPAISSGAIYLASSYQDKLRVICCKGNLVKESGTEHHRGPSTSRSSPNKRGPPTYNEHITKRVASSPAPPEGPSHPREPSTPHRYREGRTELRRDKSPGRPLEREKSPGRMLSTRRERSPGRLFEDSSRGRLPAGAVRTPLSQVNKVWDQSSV

[9] = biological target: Protein-tyrosine kinase 6 (Homo sapiens) (UniProt Q13882); assay: Inhibition of BRK assessed as residual activity at 1 uM
Protein-tyrosine kinase 6 (Homo sapiens), sequence (Q13882 whole entry, looked up): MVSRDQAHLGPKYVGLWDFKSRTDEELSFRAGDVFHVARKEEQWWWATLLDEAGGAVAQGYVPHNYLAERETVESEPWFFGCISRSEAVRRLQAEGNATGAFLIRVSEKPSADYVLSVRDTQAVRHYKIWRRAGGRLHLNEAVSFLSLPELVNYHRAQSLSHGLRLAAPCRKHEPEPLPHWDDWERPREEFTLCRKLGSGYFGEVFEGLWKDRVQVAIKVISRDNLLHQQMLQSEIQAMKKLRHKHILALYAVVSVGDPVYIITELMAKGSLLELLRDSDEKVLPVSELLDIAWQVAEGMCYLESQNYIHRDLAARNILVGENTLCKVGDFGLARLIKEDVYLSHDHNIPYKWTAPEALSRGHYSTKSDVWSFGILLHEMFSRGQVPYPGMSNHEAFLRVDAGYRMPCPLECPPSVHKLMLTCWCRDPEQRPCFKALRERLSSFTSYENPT
Procedure, shortened: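 Radioactivity-based enzymatic assay against a panel of 131 kinases (Dundee profiling). Activity remaining was measured with compound present at the stated concentration.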

[10] = biological target: Interleukin-1 receptor-associated kinase 4 (Homo sapiens) (UniProt Q9NWZ3); assay: Inhibition of IRAK4 assessed as residual activity at 10 uM relative to control

Mitogen-activated protein kinase 10 (Homo sapiens), sequence (P53779 whole entry): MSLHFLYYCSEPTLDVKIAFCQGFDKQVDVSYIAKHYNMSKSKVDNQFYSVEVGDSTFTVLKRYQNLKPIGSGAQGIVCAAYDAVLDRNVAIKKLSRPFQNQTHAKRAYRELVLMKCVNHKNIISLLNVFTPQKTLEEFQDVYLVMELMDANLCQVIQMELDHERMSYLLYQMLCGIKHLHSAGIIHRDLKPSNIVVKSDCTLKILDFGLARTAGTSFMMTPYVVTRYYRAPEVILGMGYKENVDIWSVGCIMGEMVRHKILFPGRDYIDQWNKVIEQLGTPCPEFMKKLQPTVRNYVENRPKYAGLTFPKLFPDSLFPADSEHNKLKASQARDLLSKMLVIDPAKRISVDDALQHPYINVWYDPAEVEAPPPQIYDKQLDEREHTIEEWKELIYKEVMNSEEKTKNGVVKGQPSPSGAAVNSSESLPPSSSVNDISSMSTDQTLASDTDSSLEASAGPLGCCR

O=C(Nc1cccnc1)c1cc(-c2ccnc(F)c2)ccc1OCc1ccccc1
Activity [1]: 52% | Activity [2]: 46% | Activity [3]: 70% | Activity [4]: 58% | Activity [5]: 44% | Activity [6]: 59% | Activity [7]: 73% | Activity [8]: 48% | Activity [9]: 103% | Activity [10]: 58%
